Here are results for 19 compounds from ChEMBL document CHEMBL1781898, “Orally active achiral N-hydroxyformamide inhibitors of ADAM-TS4 (aggrecanase-1) and ADAM-TS5 (aggrecanase-2) for the treatment of osteoarthritis” (Bioorg Med Chem Lett, 2011).

The target of data set [1] is Matrix metalloproteinase-14 (Homo sapiens, UniProt P50281). The data set is described as follows: Inhibition of recombinant human MMP-14 assessed as substrate cleavage after 20 hrs by fluorescence assay. Put shortly: (§1)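 Enzyme inhibition IC50s derived from at least six measurements, standard errors normally <5% within an assay; a standard compound run to keep assay-to-assay variability within twofold.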

Data set [2] addresses T1, Interstitial collagenase (Homo sapiens, UniProt P03956).
T1 sequence (P03956 whole entry): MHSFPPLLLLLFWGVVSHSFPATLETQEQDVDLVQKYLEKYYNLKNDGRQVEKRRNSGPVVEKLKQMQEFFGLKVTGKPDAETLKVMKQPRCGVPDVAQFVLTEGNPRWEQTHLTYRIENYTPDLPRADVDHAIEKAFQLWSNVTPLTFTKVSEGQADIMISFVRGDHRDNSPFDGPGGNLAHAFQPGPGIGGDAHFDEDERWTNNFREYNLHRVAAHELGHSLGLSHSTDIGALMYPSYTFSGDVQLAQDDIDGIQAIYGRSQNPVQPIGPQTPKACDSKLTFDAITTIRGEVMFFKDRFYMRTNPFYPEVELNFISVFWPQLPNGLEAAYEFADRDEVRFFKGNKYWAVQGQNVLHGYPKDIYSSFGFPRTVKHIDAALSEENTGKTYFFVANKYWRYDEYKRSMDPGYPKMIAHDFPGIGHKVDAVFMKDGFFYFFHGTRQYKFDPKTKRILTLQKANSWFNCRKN
The data set is described as follows: Inhibition of recombinant human MMP-1 assessed as substrate cleavage after 20 hrs by fluorescence assay. Put shortly:
as §1

The target in data set [3] is T2, A disintegrin and metalloproteinase with thrombospondin motifs 4 (Homo sapiens, UniProt O75173).
T2 sequence (O75173 whole entry): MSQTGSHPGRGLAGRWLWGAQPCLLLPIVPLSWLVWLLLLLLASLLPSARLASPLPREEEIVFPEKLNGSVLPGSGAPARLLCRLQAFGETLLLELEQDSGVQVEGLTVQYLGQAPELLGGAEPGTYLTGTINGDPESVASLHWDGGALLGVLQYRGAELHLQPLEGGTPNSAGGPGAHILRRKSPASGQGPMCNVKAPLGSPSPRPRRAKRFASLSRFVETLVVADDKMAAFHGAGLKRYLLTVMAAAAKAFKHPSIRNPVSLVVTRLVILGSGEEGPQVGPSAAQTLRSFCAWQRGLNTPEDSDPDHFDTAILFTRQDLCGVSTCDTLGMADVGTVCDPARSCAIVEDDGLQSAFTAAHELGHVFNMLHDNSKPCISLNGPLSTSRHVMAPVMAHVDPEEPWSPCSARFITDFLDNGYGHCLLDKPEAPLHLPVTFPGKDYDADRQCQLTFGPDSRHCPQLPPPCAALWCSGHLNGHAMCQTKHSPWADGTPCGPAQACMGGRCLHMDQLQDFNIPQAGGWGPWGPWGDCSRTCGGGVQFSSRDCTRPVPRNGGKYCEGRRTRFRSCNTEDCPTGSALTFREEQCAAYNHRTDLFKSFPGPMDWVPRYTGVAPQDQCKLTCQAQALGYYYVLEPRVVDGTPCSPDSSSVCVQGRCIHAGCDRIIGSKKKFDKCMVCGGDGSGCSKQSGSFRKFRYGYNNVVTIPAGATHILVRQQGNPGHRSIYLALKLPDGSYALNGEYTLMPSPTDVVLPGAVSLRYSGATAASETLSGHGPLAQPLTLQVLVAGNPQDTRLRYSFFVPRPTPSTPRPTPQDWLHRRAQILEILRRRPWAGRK
The data set is described as follows: Inhibition of ADAMTS-4 assessed as substrate cleavage after 16 hrs by fluorescence assay. The procedure, abridged:
as §1

Data set [4] has as its target T3, A disintegrin and metalloproteinase with thrombospondin motifs 5 (Homo sapiens, UniProt Q9UNA0).
T3 sequence (Q9UNA0 whole entry): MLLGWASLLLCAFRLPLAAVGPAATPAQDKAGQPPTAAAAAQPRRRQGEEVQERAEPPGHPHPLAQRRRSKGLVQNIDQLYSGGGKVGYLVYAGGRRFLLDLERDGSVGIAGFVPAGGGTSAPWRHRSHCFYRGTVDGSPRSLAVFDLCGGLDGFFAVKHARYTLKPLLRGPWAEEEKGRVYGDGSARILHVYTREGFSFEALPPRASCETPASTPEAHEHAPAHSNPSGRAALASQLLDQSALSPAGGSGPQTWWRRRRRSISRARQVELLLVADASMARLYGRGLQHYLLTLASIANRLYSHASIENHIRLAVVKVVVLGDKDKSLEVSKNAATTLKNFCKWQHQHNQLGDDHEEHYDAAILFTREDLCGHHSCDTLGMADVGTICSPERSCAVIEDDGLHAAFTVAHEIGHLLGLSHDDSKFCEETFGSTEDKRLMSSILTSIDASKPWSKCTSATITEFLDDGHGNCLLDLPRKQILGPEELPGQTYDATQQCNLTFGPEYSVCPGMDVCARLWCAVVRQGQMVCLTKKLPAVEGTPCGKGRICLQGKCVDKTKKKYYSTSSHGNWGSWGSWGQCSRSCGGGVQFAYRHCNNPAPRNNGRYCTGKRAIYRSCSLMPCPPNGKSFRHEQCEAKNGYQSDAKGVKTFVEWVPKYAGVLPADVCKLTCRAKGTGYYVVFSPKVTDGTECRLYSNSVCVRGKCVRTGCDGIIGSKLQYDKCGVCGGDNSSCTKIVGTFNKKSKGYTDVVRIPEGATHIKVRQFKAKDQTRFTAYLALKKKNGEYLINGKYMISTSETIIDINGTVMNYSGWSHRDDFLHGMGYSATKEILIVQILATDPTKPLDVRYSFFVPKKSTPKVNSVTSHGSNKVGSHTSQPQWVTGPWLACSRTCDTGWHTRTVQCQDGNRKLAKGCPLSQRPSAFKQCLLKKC
The data set is described as follows: Inhibition of ADAMTS-5 assessed as substrate cleavage after 16 hrs by fluorescence assay. The procedure, abridged:
as §1

For data set [5], the target named is Collagenase 3 (Homo sapiens, UniProt P45452). Nature of the data set: Inhibition of recombinant human MMP-13 assessed as substrate cleavage after 20 hrs by fluorescence assay. Put shortly: as §1
For data set [6], the target named is 72 kDa type IV collagenase (Homo sapiens, UniProt P08253). The data set is described as follows: Inhibition of recombinant human MMP-2 assessed as substrate cleavage after 20 hrs by fluorescence assay. Put shortly:
as §1

Data set [7] addresses Matrix metalloproteinase-9 (Homo sapiens, UniProt P14780). Nature of the data set: Inhibition of recombinant human MMP-9 assessed as substrate cleavage after 20 hrs by fluorescence assay. Put shortly:
as §1

Data set [8] is described as follows: Intrinsic clearance in human liver microsomes. The class given is ADME, Microsome. Put shortly: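 Human liver microsome metabolism; intrinsic clearance expressed as μL/min/mg, reported as mean of eight separate experiments.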
Background: Microsomes from liver hold many membrane-bound enzymes, among them those of drug oxidation.

pIC50: −log10 of the molar value.

Chain of 72 kDa type IV collagenase (P08253 whole entry): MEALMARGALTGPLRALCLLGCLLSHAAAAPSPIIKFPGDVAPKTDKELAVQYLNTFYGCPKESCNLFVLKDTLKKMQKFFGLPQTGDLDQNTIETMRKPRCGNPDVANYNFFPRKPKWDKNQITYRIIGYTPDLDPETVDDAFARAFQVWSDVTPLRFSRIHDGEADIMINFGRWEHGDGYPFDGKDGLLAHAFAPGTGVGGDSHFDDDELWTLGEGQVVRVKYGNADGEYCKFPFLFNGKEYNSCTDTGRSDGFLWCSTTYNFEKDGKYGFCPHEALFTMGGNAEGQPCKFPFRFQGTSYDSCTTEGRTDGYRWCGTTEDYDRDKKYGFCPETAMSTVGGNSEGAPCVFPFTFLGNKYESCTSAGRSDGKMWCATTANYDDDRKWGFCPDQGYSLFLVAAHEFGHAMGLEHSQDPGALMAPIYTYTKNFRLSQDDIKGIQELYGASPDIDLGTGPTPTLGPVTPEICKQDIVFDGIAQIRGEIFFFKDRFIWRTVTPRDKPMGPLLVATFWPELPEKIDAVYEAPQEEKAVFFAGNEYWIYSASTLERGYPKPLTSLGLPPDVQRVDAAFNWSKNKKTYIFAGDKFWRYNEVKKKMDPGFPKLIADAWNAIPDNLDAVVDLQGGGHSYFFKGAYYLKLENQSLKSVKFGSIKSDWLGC
Chain of Matrix metalloproteinase-9 (P14780 whole entry): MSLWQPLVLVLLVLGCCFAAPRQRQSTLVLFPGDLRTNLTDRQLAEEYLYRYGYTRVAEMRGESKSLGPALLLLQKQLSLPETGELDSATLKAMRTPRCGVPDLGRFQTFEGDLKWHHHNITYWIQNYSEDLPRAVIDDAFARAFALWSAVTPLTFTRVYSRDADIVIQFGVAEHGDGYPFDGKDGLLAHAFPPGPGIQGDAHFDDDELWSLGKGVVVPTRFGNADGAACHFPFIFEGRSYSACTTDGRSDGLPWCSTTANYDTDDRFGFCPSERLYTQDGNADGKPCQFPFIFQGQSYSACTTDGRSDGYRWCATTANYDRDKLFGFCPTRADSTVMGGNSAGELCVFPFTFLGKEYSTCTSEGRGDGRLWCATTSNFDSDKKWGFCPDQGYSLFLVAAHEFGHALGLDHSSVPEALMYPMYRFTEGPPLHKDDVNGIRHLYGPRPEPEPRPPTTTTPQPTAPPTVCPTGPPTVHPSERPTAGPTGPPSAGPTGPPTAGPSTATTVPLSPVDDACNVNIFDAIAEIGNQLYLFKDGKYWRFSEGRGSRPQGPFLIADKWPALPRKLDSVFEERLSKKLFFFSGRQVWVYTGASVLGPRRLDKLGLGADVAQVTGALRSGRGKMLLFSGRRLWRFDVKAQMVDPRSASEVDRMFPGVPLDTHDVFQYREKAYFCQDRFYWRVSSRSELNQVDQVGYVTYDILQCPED

For the compound `Cc1noc(C)c1CCC1CCN(S(=O)(=O)CC2(N(O)C=O)CCCCCC2)CC1`, the pIC50 (in general, the negative decadic logarithm of the IC50, by convention in mol/L) in data set [1] was under 5.00; in data set [2] it was under 5.00; in data set [3] it was 7.32; in data set [4], 5.82; in data set [5], under 5.00; in data set [6] it was under 5.00. The pIC50 in data set [7] was under 5.00. In addition, the intrinsic clearance (microsomal CLint) – broadly, the rate of metabolic loss divided by the concentration – in data set [8] worked out at 59 µL/min/mg.

With `Cc1cc(Cl)ccc1CCC1CCN(S(=O)(=O)CC2(N(O)C=O)CCN(C(=O)C3CCC3)CC2)CC1`, the figures for the pIC50 in data set [3] and in data set [4] were 8.92 and 7.70, respectively.

With `O=CN(O)C1(CS(=O)(=O)N2CCC(CCc3ccccc3)CC2)CCOCC1`, the pIC50 in data set [1] was 5.92; in data set [2] it was under 5.00; in data set [3], 6.33; in data set [4], 5.77; in data set [5] it was 6.59; in data set [6], 6.82. Also, the pIC50 in data set [7] was 6.17. Besides, in data set [8], the microsomal CLint is 8.8 µL/min/mg.

Consider `Cc1cc(C(F)(F)F)ccc1CCC1CCN(S(=O)(=O)CC2(N(O)C=O)CCN(C(=O)C3CCC3)CC2)CC1`, for which the pIC50 was 8.92 in data set [3] and 7.10 in data set [4].

In the case of `Cc1cnc(C)c(CCC2CCN(S(=O)(=O)CC3(N(O)C=O)CCOCC3)CC2)c1`, the pIC50 in data set [1] was under 5.00; in data set [2], under 5.00; in data set [3], 6.42; in data set [4], 5.28; in data set [5] it was 5.08; in data set [6] it was under 5.00. In addition, the pIC50 in data set [7] is under 5.00.

Take `Cc1cc(Cl)ccc1CCC1CCN(S(=O)(=O)CC2(N(O)C=O)CCOCC2)CC1`: the pIC50 is under 5.00 in data set [1]; under 5.00 in data set [2]; 8.57 in data set [3]; 7.19 in data set [4]; 6.11 in data set [5]; 5.85 in data set [6]. Besides, the pIC50 in data set [7] was 5.92.

In the case of `Cc1ccccc1CCC1CCN(S(=O)(=O)CC2(N(O)C=O)CCOCC2)CC1`, the pIC50 in data set [1] is under 6.11; in data set [2], under 5.00; in data set [3], 8.25; in data set [4] it was 7.51; in data set [5], under 6.22; in data set [6] it was 6.21. Further, the pIC50 in data set [7] is under 5.74. The compound also displayed an intrinsic metabolic clearance (microsomal CLint) in data set [8] of under 2 µL/min/mg.

On to `Cc1ncccc1CCC1CCN(S(=O)(=O)CC2(N(O)C=O)CCOCC2)CC1`, for which the pIC50 is 5.10 in data set [1]; under 5.00 in data set [2]; 6.40 in data set [3]; 5.27 in data set [4]; 5.70 in data set [5]; 5.42 in data set [6]. In addition, in data set [7], the pIC50 was under 5.00. In data set [8], the microsomal CLint is under 2 µL/min/mg.

Take `Cc1noc(C)c1CCC1CCN(S(=O)(=O)CC2(N(O)C=O)CCN(C(=O)N3CCC3)CC2)CC1`: the pIC50 in data set [1] is under 5.00; in data set [2], under 5.00; in data set [3], 7.96; in data set [4] it was 6.32; in data set [5], under 5.00; in data set [6] it was under 5.00. Moreover, the pIC50 in data set [7] was under 5.00. This compound also returned a microsomal CLint in data set [8] of 31 µL/min/mg.

As for `Cc1cc(C)c(CCC2CCN(S(=O)(=O)CC3(N(O)C=O)CCOCC3)CC2)cn1`, the pIC50 in data set [1] was under 5.00; in data set [2], under 5.00; in data set [3] it was 6.89; in data set [4], 5.85; in data set [5], under 5.00; in data set [6], 5.12. Moreover, in data set [7], the pIC50 was 5.05.

With `Cc1noc(C)c1CCC1CCN(S(=O)(=O)CC2(N(O)C=O)CCCC2)CC1`, the pIC50 in data set [1] was under 5.00; in data set [2], under 5.00; in data set [3], 7.28; in data set [4], 5.72; in data set [5], under 5.00; in data set [6], under 5.00. The pIC50 in data set [7] is under 5.00.

As for `Cc1cccnc1CCC1CCN(S(=O)(=O)CC2(N(O)C=O)CCOCC2)CC1`, the pIC50 was 5.54 in data set [1]; under 5.00 in data set [2]; 7.00 in data set [3]; 6.24 in data set [4]; 5.96 in data set [5]; 5.96 in data set [6]. Further, the pIC50 in data set [7] was 5.07. The microsomal CLint in data set [8] came to 3.8 µL/min/mg.

For `CS(=O)(=O)c1ccc(CCC2CCN(S(=O)(=O)CC3(N(O)C=O)CCOCC3)CC2)c(C2CC2)c1`, the pIC50 in data set [1] is under 5.00; in data set [2] it was under 5.00; in data set [3] it was 8.85; in data set [4] it was 6.02; in data set [5], under 5.00; in data set [6], under 5.00. For the same compound, the pIC50 in data set [7] was under 5.00. Further, the microsomal CLint in data set [8] is 3.7 µL/min/mg.

With `O=CN(O)C1(CS(=O)(=O)N2CCC(CCc3ccc(F)cc3C(F)(F)F)CC2)CCN(C(=O)C2CCC2)CC1`, the pIC50 in data set [3] is 8.06; in data set [4], 7.21.

As for `Cc1noc(C)c1CCC1CCN(S(=O)(=O)CC2(N(O)C=O)CCCCC2)CC1`, the pIC50 in data set [1] is under 5.12; in data set [2], under 5.00; in data set [3], 7.70; in data set [4] it was 6.07; in data set [5], under 5.39; in data set [6] it was under 5.00. The pIC50 in data set [7] is under 5.00.

For the compound `Cc1noc(C)c1CCC1CCN(S(=O)(=O)CC2(N(O)C=O)CCN(S(C)(=O)=O)CC2)CC1`, the pIC50 in data set [1] is under 5.00; in data set [2] it was under 5.00; in data set [3], 7.54; in data set [4] it was 6.51; in data set [5] it was 5.34; in data set [6], under 5.00. In addition, in data set [7], the negative-log IC50 (pIC50) was under 5.00. The microsomal CLint in data set [8] is 6.5 µL/min/mg.

Take `Cc1cc(S(C)(=O)=O)ccc1CCC1CCN(S(=O)(=O)CC2(N(O)C=O)CCOCC2)CC1`: the pIC50 is under 5.00 in data set [1]; under 5.00 in data set [2]; 8.24 in data set [3]; 6.28 in data set [4]; 5.77 in data set [5]; 5.48 in data set [6]. Further, the pIC50 in data set [7] was under 5.00. Further, in data set [8], the microsomal CLint is 2 µL/min/mg.

In the case of `Cc1cc(F)ccc1CCC1CCN(S(=O)(=O)CC2(N(O)C=O)CCN(C(=O)C3CCC3)CC2)CC1`, the pIC50 is 8.72 in data set [3] and 7.96 in data set [4].

Regarding `Cc1ccccc1CCC1CCN(S(=O)(=O)CC2(N(O)C=O)CCN(C(=O)C3CCC3)CC2)CC1`, the pIC50 in data set [3] is 8.39; in data set [4], 7.89.
